Test results reported in the array DNA melting data of Ke et al. (doi:10.1101/2024.01.08.574731).

What was measured:
[1] = folding enthalpy; higher = less favourable; fluorescence melt of hairpins on a sequencing array, two-state fit; conditions: sodium 0.088 M
Procedure, shortened: (§1)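 Library hairpins on a sequenced MiSeq flow cell carried annealed Cy3 and quencher oligos, and their Cy3 fluorescence was imaged in 50 mM Na-HEPES pH 8.0 with 25 mM NaCl, in 2.5 °C steps up to 60 °C. Signals were normalised to Cy3 before quenching and to control constructs. Melting temperature and folding enthalpy were obtained from bootstrapped two-state fits, combined by inverse-variance weighting across four replicates, and the fitted temperatures were then raised by 9.35 °C to match UV melts.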

[2] = melting temperature; fluorescence melt of hairpins on a sequencing array, two-state fit, raised by 9.35 °C to match UV melts; conditions: sodium 0.088 M
Procedure, shortened: as §1

Row | Sequence | folding enthalpy [1] | Tm [2]
1 | GAGTTGGCGAAAGCCCTC (((..(((....)))))) | -11.1 kcal/mol | 28.7 °C
2 | GCTTGGCGAAAGCGCAGC (((..((....))..))) | -12.8 kcal/mol | 43.5 °C
3 | GGTGTCGAAAGACACACC ((((((....)))..))) | -9.34 kcal/mol | 52.5 °C
4 | GCTGACGGAAACATCAGC (((((.(....).))))) | -35.1 kcal/mol | 44.3 °C
5 | GGTGAAGCGAAAGCTACC (((..(((....)))))) | -17.1 kcal/mol | 40.5 °C
6 | GTTGTGCGAAAGCAGAAC (((.(((....))).))) | -30.9 kcal/mol | 54.1 °C
7 | GGTAAGAAATTACC (((((....))))) | -16 kcal/mol | 34.3 °C
8 | GATCGCCTTCGCGATC ((((((....)))))) | -41 kcal/mol | 68.4 °C
9 | GTACCTCGAAAGAGTAC (((.(((....)))))) | -20.8 kcal/mol | 42.5 °C
10 | GGAGGCGAAAGCCTTCC ((((((....))).))) | -13.5 kcal/mol | 57.9 °C
11 | GCTTAGCGAAAGCTACGC ((.((((....)))).)) | -22.4 kcal/mol | 51.9 °C
12 | GTCCATGCGAAAGCAGAC (((..(((....)))))) | -12.9 kcal/mol | 35.3 °C
13 | GATCTACCTTTAGATC ((((((....)))))) | -30.4 kcal/mol | 38.3 °C
14 | GCTGGGAAACCAGC (((((....))))) | -29.9 kcal/mol | 65.4 °C
15 | GAGCCGGGAAACCGACCC (.(.(((....))).).) | -13.9 kcal/mol | 30.1 °C
16 | GTCGGGGGAAACTCCGGC (.(((.(....).))).) | -29.9 kcal/mol | 47.2 °C
17 | GATCGACGAAAGTCCATC (((.(((....))).))) | -15.5 kcal/mol | 30 °C
18 | GAGTGCGAAAGCACCCTC ((((((....)))..))) | -10.4 kcal/mol | 45.1 °C
19 | GGGCGCCGAAAGGCCCCC (((.(((....))).))) | -14 kcal/mol | 65.5 °C
20 | GAATCCGGAAACGAATTC ((((.((....)).)))) | -21.1 kcal/mol | 34.1 °C
21 | GATCCAACCATGGATC ((((((....)))))) | -35.5 kcal/mol | 50 °C
22 | GATCTACCCCTAGATC ((((((....)))))) | -38.4 kcal/mol | 39.9 °C
23 | GAGACACGAAAGTGCTC (((.(((....)))))) | -16.6 kcal/mol | 44.6 °C
24 | GACTAAGAAATTAGTC ((((((....)))))) | -24.9 kcal/mol | 40.5 °C

Row | Sequence | folding enthalpy [1] | Tm [2]
25 | GATCCATTTTTGGATC ((((((....)))))) | -39.5 kcal/mol | 54 °C
26 | GCGCTCCGAAAGGAACGC (((.(((....))).))) | -46.8 kcal/mol | 65 °C
27 | GGATCCGAAAGGAGTCC ((((((....))).))) | -18.5 kcal/mol | 47.9 °C
28 | GGCGAACGAAAGTTGCC (((.(((....)))))) | -36.5 kcal/mol | 56.9 °C
29 | GATCGCAAAAGCGATC ((((((....)))))) | -29.1 kcal/mol | 61.9 °C
30 | GATCGCCAGCGCGATC ((((((....)))))) | -33.3 kcal/mol | 63.7 °C
31 | GATCCATTCATGGATC ((((((....)))))) | -43.5 kcal/mol | 59.5 °C
32 | GCGGGTTCGAAAGAACGC (((..(((....)))))) | -12.3 kcal/mol | 45.5 °C
33 | GCGTTTAGACGC ((((....)))) | -27.3 kcal/mol | 54 °C
34 | GATACTGGAAACAGTGTC ((.((((....)))).)) | -25.9 kcal/mol | 44.7 °C
35 | GCGTAACTACGC ((((....)))) | -25.4 kcal/mol | 57.1 °C
36 | GATCTGATCGCAGATC ((((((....)))))) | -11.2 kcal/mol | 42.3 °C
37 | GCATTGCGAAAGCCAGGC ((.(.((....)).).)) | -17.6 kcal/mol | 38.5 °C
38 | GATCGCAACAGCGATC ((((((....)))))) | -35.4 kcal/mol | 69.1 °C
39 | GTACAGGGAAACCTGTGC (.(((((....))))).) | -20.9 kcal/mol | 49.8 °C
40 | GATCATCCGATGATC ((((((...)))))) | -33.3 kcal/mol | 46.8 °C
41 | GCAGAGCGAAAGCTCAGC ((.((((....)))).)) | -20.4 kcal/mol | 64.8 °C
42 | GTCTACGAAAGTAGTGAC ((((((....)))..))) | -14.3 kcal/mol | 33.4 °C
43 | GAATGGGGAAACCCACTC ((.((((....)))).)) | -13.1 kcal/mol | 30 °C
44 | GCTTTCACGAAAGTGAGC (((..(((....)))))) | -11.2 kcal/mol | 33.8 °C
45 | GATCGGAACTCCGATC ((((((....)))))) | -45.1 kcal/mol | 55.2 °C
46 | GTGTAAGAAATTACAC ((((((....)))))) | -29.2 kcal/mol | 46.1 °C
47 | GGGCCTGGAAACAAGCCC ((((.((....)).)))) | -33.3 kcal/mol | 47.4 °C
48 | GACCAGGGAAACCTGGTC (((((((....))))))) | -34.4 kcal/mol | 67.5 °C

Row | Sequence | folding enthalpy [1] | Tm [2]
49 | GATCGGCGCCCCGATC ((((((....)))))) | -39.7 kcal/mol | 56.8 °C
50 | GTCATTCGAAAGAAGAC (((.(((....)))))) | -16.5 kcal/mol | 33 °C
51 | ATGCGGAAACGCAT (((((....))))) | -17.1 kcal/mol | 57.7 °C
52 | GCTTAGCGAAAGCCCAGC (((..((....))..))) | -11.5 kcal/mol | 33.4 °C
53 | GACTAACGAAAGTTTGTC (((.(((....))).))) | -30.9 kcal/mol | 47 °C
54 | GACCGACGAAAGTCGTC (((.(((....)))))) | -10.6 kcal/mol | 45 °C
55 | GATCCAAGATTGGATC ((((((....)))))) | -40 kcal/mol | 50.3 °C
56 | GGATACGGAAACGTACCC ((.((((....)))).)) | -21.1 kcal/mol | 43.3 °C
57 | GATCGTTCCTACGATC ((((((....)))))) | -41.9 kcal/mol | 56.7 °C
58 | GATCGCCCTTGCGATC ((((((....)))))) | -29.8 kcal/mol | 66.9 °C
59 | GCTAAGGGAAACTTTGGC ((.((.(....).)).)) | -10.8 kcal/mol | 27.9 °C
60 | GGAGGTGGAAACGTCTCC ((((..(....)..)))) | -18.4 kcal/mol | 35.9 °C
61 | GCACTGTCGAAAGACTGC (((..(((....)))))) | -15.9 kcal/mol | 39.4 °C
62 | GCAGGCGAAAGCCCTGC ((((((....))).))) | -19.2 kcal/mol | 65.6 °C
63 | GGGACCGAAAGGTGACCC ((((((....)))..))) | -17.6 kcal/mol | 45.6 °C
64 | GATCACATCGGTGATC ((((((....)))))) | -39.6 kcal/mol | 57 °C
65 | GCAAGCGAAAGCTTCTGC ((((((....)))..))) | -11.5 kcal/mol | 42.1 °C
66 | CGCCGGCGGAAACGCGCG (((..(((....)))))) | -21.1 kcal/mol | 51.5 °C
67 | GGCCATGGAAACATGGTC (.(((((....))))).) | -36.2 kcal/mol | 54.9 °C
68 | GCATAACGAAAGTTGTGC (((.(((....))).))) | -54.7 kcal/mol | 54.7 °C
69 | GCGGCGCGAAAGCGTTGC ((..(((....)))..)) | -21.2 kcal/mol | 66.5 °C
70 | GCGAACGAAAGTTACCGC ((((((....)))..))) | -22.1 kcal/mol | 37.7 °C
71 | GTGAACGAAAGTTCGCAC ((((((....)))..))) | -16.4 kcal/mol | 51.3 °C
72 | GAGCATGGAAACATGTTC ((.((((....)))).)) | -25.6 kcal/mol | 42.8 °C

Row | Sequence | folding enthalpy [1] | Tm [2]
73 | TGTATGAAAATACA (((((....))))) | -11 kcal/mol | 34.5 °C
74 | GTGCCAGCGAAAGCTCAC (((..(((....)))))) | -6.66 kcal/mol | 52.6 °C
75 | GTTAGGGCGAAAGCCAAC (((..(((....)))))) | -8.42 kcal/mol | 29.3 °C
76 | GATCCTTACTAGGATC ((((((....)))))) | -36.5 kcal/mol | 52.4 °C
77 | GGTTTCGAAAGAATCACC ((((((....)))..))) | -13 kcal/mol | 26.7 °C
78 | GATCTATAGTTAGATC ((((((....)))))) | -27.1 kcal/mol | 39.4 °C
79 | GCGATCGAAAGATCACGC ((((((....)))..))) | -21.7 kcal/mol | 48.2 °C
80 | GATCGGACTCCCGATC ((((((....)))))) | -35.3 kcal/mol | 53.8 °C
81 | GTGTTCGGAAACGGACAC ((((.((....)).)))) | -44.6 kcal/mol | 55 °C
82 | GGGTTCGAAAGAAGCCCC ((((((....)))..))) | -20.9 kcal/mol | 55.3 °C
83 | GAAAACGAAAGTTTGTTC ((((((....)))..))) | -13.5 kcal/mol | 28.4 °C
84 | GCGCTCGAAAGAGCTCGC ((((((....)))..))) | -14.4 kcal/mol | 47.8 °C
85 | GGGAACCGAAAGGTGCCC (((.(((....))).))) | -41.4 kcal/mol | 64.3 °C
86 | GATCCGTCGACGGATC ((((((....)))))) | -48.8 kcal/mol | 61.9 °C
87 | CGGCACGGAAACGTACCG (((.(((....))).))) | -30.5 kcal/mol | 50.4 °C
88 | GTTTAGTCGAAAGACAAC (((..(((....)))))) | -10.8 kcal/mol | 27.4 °C
89 | CGTAATCGGAAACGAACG (((..(((....)))))) | -7.75 kcal/mol | 20.9 °C
90 | GTATCGGGAAACTGGTAC (((.(.(....).).))) | -17.8 kcal/mol | 32.3 °C
91 | GCCCCCGAAAGGGTGGC ((((((....))).))) | -21 kcal/mol | 65.9 °C
92 | GCAGAGCGAAAGCTCCGC ((.((((....)))).)) | -16.8 kcal/mol | 61.1 °C
93 | GCGAAATCTCGC ((((....)))) | -20.3 kcal/mol | 45.2 °C
